Activity calls are given as the source filed them. The rule behind the calls is not given here.
Legend:
[1] = species: Oryctolagus cuniculus; assay: Activity of rabbit liver adenosine kinase
How it was run: (§1)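 Adenosine kinase partially purified from rabbit liver. Assay in 20 mM KPO4 pH 5.8 with 0.7 mM ATP, 0.25 mM phosphoenol pyruvate, 0.5 mM MgCl2, 50 mM KCl, pyruvate kinase and 7–70 µM radioactive nucleoside substrate, at 25 °C. Reaction stopped with 0.25 M perchloric acid. Nucleotides separated by paper electrophoresis at pH 3.5 and counted by scintillation. Km, Ki and relative Vmax (adenosine = 100) derived.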

[2] = system: L2; assay: Growth inhibition of mouse L2 cells at 15 uM
[3] = species: Oryctolagus cuniculus; assay: Activity of rabbit liver adenosine kinase relative to adenosine; how it was run: as §1

| SMILES | Km [1] [µM] | Vmax [1] [µM/min] | Activity [2] | Activity [3] |
| --- | --- | --- | --- | --- |
| Nc1ncnc2c1ccn2[C@@H]1O[C@H](CO)[C@@H](O)[C@H]1O | 9.5 | 3.57 | Active | 114 |
| Nc1ncnc2c1ncn2[C@@H]1O[C@H](CO)[C@@H](O)[C@H]1O | 5.5 | 3.13 |  |  |

Reference: ChEMBL document CHEMBL1143932, “Biochemical and biological properties of 5-bromotubercidin: differential effects on cellular DNA-directed and viral RNA-directed RNA synthesis” (Bioorg Med Chem, 2008)
